# TRPC6 activator: mouse TRPC6 channel activators, primary screen, cell-based, HEK293, membrane potential dye. HEK293-TRPC6 membrane potential dye fluorescence; stronger effect = higher value. B-score at 10 µM. Short transient receptor potential channel 6 (Mus musculus), Q61143. 0.13% of 310,000 active. AID 2550, 2010;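 active = B-score of the integrated fluorescence ratio above library mean plus 3 SD, and starting fluorescence ratio within library mean plus 5 SD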;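 also: higher score means more depolarization so channel activation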
# Target sequence (Q61143 whole entry, looked up): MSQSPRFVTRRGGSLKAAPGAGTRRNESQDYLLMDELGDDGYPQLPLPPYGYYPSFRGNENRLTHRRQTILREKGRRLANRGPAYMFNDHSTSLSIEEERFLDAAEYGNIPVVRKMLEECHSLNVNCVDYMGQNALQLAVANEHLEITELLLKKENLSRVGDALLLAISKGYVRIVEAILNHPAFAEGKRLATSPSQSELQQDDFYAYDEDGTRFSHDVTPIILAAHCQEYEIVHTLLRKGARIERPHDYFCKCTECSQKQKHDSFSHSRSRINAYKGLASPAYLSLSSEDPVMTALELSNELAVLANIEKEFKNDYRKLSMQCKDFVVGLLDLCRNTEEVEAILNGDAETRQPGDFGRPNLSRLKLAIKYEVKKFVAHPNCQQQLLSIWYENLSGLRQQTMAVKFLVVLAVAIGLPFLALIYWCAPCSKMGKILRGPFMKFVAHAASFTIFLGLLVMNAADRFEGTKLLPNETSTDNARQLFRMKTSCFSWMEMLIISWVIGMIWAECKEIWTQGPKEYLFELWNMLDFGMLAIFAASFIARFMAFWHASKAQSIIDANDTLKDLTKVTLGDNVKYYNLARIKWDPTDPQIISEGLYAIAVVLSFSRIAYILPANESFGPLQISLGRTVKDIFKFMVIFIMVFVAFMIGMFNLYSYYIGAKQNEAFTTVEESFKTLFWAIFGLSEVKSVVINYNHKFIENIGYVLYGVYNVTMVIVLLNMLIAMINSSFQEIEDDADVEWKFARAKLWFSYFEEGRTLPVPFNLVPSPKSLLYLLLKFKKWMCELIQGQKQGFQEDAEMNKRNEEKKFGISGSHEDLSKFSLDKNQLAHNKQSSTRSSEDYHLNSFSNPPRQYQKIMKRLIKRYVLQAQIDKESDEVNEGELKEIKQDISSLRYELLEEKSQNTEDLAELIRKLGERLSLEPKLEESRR
# TRPC6 inhibitor: mouse TRPC6 channel inhibitors, primary screen, cell-based, HEK293, membrane potential dye. B-score at 10 µM. 1.1% of 310,000 active. Short transient receptor potential channel 6 (Mus musculus), Q61143. ACh-evoked depolarization; stronger effect = lower value;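 active = B-score under library mean minus 3 SD, initial fluorescence not abnormally high, positive integrated signal ratio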;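 also: B-score derived from integrated fluorescence ratio over the kinetic read; more negative B-score means stronger inhibition of depolarization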
# TRPC4 potent: positive allosteric modulators of TRPC4, primary screen, cell-based, mouse TRPC4beta, HEK293 mu-opioid, Fluo-4 calcium; Short transient receptor potential channel 4 (Mus musculus), Q9QUQ5; DAMGO EC20, Fluo-4 Ca2+ flux; stronger effect = higher value; B-score at 10 µM; 0.42% of 310,000 active;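 active = B-score of calcium response area above 5 SD of library B-scores, with initial fluorescence ratio within 5 SD of library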
# TRPC4 agonist: activators of mouse TRPC4 channel, primary screen, Fluo4 calcium, HEK293 TRPC4beta/mu-opioid cells | Short transient receptor potential channel 4 (Mus musculus), Q9QUQ5 | Fluo4 calcium fluorescence; stronger effect = higher value | B-score at 10 µM | 0.49% of 310,000 active | AID 2237, 2010;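 active = B-score above 5 SD of library B-scores, and initial fluorescence ratio not above library mean plus 5 SD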;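 also: positive B-score marks a calcium rise read as TRPC4 activation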
#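 Assay system: HEK293 stable line with TRPC4beta plus mu-opioid receptor. Times: dye 45 min RT, read 110 s. Measured by: kinetic Fluo4 calcium fluorescence. Measure: B score of integrated ratio. Controls: assay buffer as low control, maximal DAMGO as high control.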
# TRPC4 inh: inhibitors of mouse TRPC4 channel, primary screen, Fluo4 calcium, HEK293 TRPC4beta/mu-opioid cells; DAMGO-evoked Fluo4 calcium flux; stronger effect = lower value; B-score at 10 µM; 0.39% of 300,000 active; AID 2247, 2010;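 active = B-score over 3 SD under the library average, no early fluorescence shift, positive overall ratio signal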
#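 material = TRPC4beta/mu-opioid receptor HEK293 cell line | probe or stimulus = sequential submaximal and maximal DAMGO stimulation | compound dosing = one concentration per compound | measured by = Fluo4 Ca2+ flux fluorescence | evaluation = integrated fluorescence ratio relative to baseline, converted to per-well B score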
# TRPC4 sel inh 2: second check of whether TRPC6 inhibitors also affect mouse TRPC4. HEK293 TRPC4/MOR, membrane potential dye fluorescence; channel activated by saturating DAMGO dose. inhibition, % at 10 µM. shares compounds with TRPC6 inhibitor. 42% of 920 active;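 active = compounds whose fluorescence signal differed from control wells by over 3 SD, either direction, in both duplicate plates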
# TRPC4 spec: mouse TRPC4 modulation by TRPC6 hits, confirmation, selectivity assay for TRPC6 inhibitor project, cell-based, HEK293 TRPC4/mu-opioid, membrane potential dye; shares compounds with TRPC6 inhibitor; membrane potential fluorescence; activity change, negative = inhibition, % at 10 µM; 61% of 920 active; AID 2777, 2010;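 active = rise or fall in signal beyond 3 SD of buffer-only wells in both replicate plates, either sign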;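 also: integrated kinetic ratio of fluorescence range over baseline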
# HEK293 MPD ctr 2-1: nonspecific membrane potential effects, parental HEK293, confirmation, counter-screen for TRPC6 inhibitor project, cell-based, second counter screen; shares compounds with TRPC6 inhibitor; parental HEK293 membrane potential dye fluorescence; maximal acetylcholine challenge after compound addition; signal change vs control, % at 10 µM; 31% of 920 active; AID 2779, 2010;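 active = membrane potential signal moving either way by over 3 SD of the maximum-effect control, in both duplicate plates, meaning non-specific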
# HEK293 MPD ctr-1: membrane potential modulation in parental HEK293, confirmation, counter-screen for TRPC6 inhibitor project, cell-based | parental HEK293 membrane potential dye fluorescence | membrane potential signal change, % at 10 µM | 60% of 920 active | shares compounds with TRPC6 inhibitor;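 active = membrane potential signal shifting up or down by more than 3 SD of buffer-only wells, on both duplicate plates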
# HEK293 MPD ctr-2: parental HEK293 membrane potential modulation, confirmation, counter-screen for TRPC6 modulator project, cell-based; shares compounds with TRPC6 inhibitor; membrane potential dye fluorescence; membrane potential signal change, % at 10 µM; 51% of 2,400 active;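 active = membrane potential signal moves up or down beyond 5 SD from buffer-only wells, on both duplicate plates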
# HEK293 MPD ctr 2-2: parental HEK293 nonspecific activity of TRPC6 modulators, second screen. 14% of 2,400 active. membrane potential dye fluorescence; after compound, maximal acetylcholine stimulation. inhibition, % at 10 µM. shares compounds with TRPC6 inhibitor;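 active = membrane potential signal drops by more than 5 SD from the mean control signal, in both duplicate plates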
# TRPC4/MOR mod: TRPC4 modulation by TRPC6 hit compounds, confirmation, selectivity assay for TRPC6 modulator project, cell-based, HEK293 TRPC4/mu-opioid, membrane potential dye, mouse; shares compounds with TRPC6 inhibitor; membrane potential fluorescence; percent change from control (negative = decrease, positive = increase), % at 10 µM; 69% of 2,400 active; AID 488927, 2010;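 active = membrane potential signal moved up or down beyond 5 SD of buffer control wells, in both duplicate plates, actives on both sides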
# TRPC4/MOR inh 2: second check of whether TRPC6 modulators also affect mouse TRPC4. shares compounds with TRPC6 inhibitor. HEK293 TRPC4/mu-opioid, membrane potential dye fluorescence; stimulated with maximal-effect DAMGO. inhibition, % at 10 µM. 55% of 2,400 active;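 active = drop in membrane potential signal beyond 5 SD of the control wells in both duplicate plates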;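 also: TRPC4 counter screen for TRPC6 hits run under conditions tuned for TRPC6 not TRPC4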
# TRPC6 inh conf: mouse TRPC6 channel inhibitors, confirmation, HEK293 cells, membrane potential dye, duplicate. 43% of 3,300 active. ACh-evoked depolarization. shares compounds with TRPC6 inhibitor. inhibition, % at 10 µM. AID 488960, 2010;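 active = fluorescence ratio falls more than 5 SD below the full-stimulation control mean, in both duplicate runs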;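 also: integrated fluorescence ratio of peak minus minimum over baseline after agonist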
# TRPC6 act confirm: mouse TRPC6 channel activators, confirmation, HEK293 cells, membrane potential dye, duplicate | AID 488961, 2010 | HEK293-TRPC6 membrane potential dye fluorescence, FDSS | 11% of 2,800 active | shares compounds with TRPC6 inhibitor | activation, % at 10 µM;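 active = ratio signal rise beyond 5 SD above unstimulated control wells' mean, seen in both duplicate runs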
# Hits are given with their value; 0 = inactive; - = no result shown; + = active, no number; ! = a repeat was not active. Rows were chosen to be rich in hits. Some 2.3% of all compounds tested hit in one or more screens of this group.
SMILES,TRPC6 activator,TRPC6 inhibitor,TRPC4 potent,TRPC4 agonist,TRPC4 inh,HEK293 MPD ctr-2,HEK293 MPD ctr 2-2,TRPC4/MOR mod,TRPC4/MOR inh 2,TRPC6 inh conf,TRPC6 act confirm,others
Cc1cc(C(=O)N2CCCC(Nc3ccc(F)cc3)C2)c(C)o1 (stereo not given),0,0,0,0,0,-,-,-,-,-,-,
Cc1csc2cc(-c3cccc([N+](=O)[O-])c3)c(-c3cccc([N+](=O)[O-])c3)c[n+]12,0,-6.06,0,0,0,-309.5%,66.0%,-51.5%,55.0%,69.0%,0,
CCCCn1c2c(c(=N)c3ccccc31)CCC2,0,-7.18,0,0,0,-,-,-,-,83.3%,0,TRPC4 sel inh 2=59.5%;TRPC4 spec=-28.6%;HEK293 MPD ctr 2-1=-20.0%;HEK293 MPD ctr-1=-507.5%
CN(C)CCCN1c2ccccc2Sc2ccc(Cl)cc21,0,-5.64!,0,0,0,0,0,7.5%,78.5%,60.5%,0,
Cc1[nH]c(=O)[nH]c(=S)c1C(=O)Nc1ccc(Cl)c(Cl)c1,0,0,0,0,0,-,-,-,-,-,-,
O=C(N/N=C\c1ccc([N+](=O)[O-])s1)C1COc2ccccc2O1 (stereo not given),0,0,0,0,0,-,-,-,-,-,-,
Cc1ccc2nc(N(CCCN(C)C)C(=O)c3ccc(S(=O)(=O)N(C)C)cc3)sc2c1,0,0,0,0,0,-,-,-,-,-,-,
COC(=O)c1cc(-c2ccc(Cl)cc2)n[nH]1,0,0,0,0,0,-,-,-,-,-,-,
Cc1ccc(S(=O)(=O)C2CS(=O)(=O)CC2O)cc1 (stereo not given),0,0,0,0,0,-,-,-,-,-,-,
O=C(COc1ccc2c3c(c(=O)oc2c1)CCCC3)N[C@@H](Cc1ccccc1)C(=O)O,0,0,0,0,0,-,-,-,-,-,-,
CCN(CC)S(=O)(=O)c1ccc2c(c1)c(=O)c(C(=O)NCCN(C)CCc1ccccc1)cn2C,0,-5.4,0,0,0,-64%,0,-17%,63%,0,0,
Cc1nnc(NC(=O)CSc2nnc(CCc3nc4ccccc4[nH]3)n2C)s1,14.4,0,0,0,0,261.0%,0,40.5%,0,0,108.5%,
COc1ccc(Cl)cc1S(=O)(=O)NCc1nc2nc(C)cc(C)n2n1,0,0,0,0,0,-,-,-,-,-,-,
COc1cc(N2CCCC2)c(OC)cc1C=O,0,-7.9,0,0,0,-,-,-,-,0,0,TRPC4 sel inh 2=0;TRPC4 spec=0;HEK293 MPD ctr 2-1=250%;HEK293 MPD ctr-1=0
CCOC(=O)C(=CNc1nc(-c2ccccc2)c(C(=O)Nc2ccc(-c3ccccc3)cc2)s1)C(=O)OCC,0,0,0,0,0,-,-,-,-,-,-,
Cc1cc(Br)ccc1NC(=O)C1CCN(S(=O)(=O)c2cnc[nH]2)CC1,0,0,0,0,0,-,-,-,-,-,-,
CC(C)C[C@H](NC(=O)OC(C)(C)C)C(=O)N/N=C/C1=Cc2ccccc2OC1C (stereo not given in full),0,0,0,0,0,-,-,-,-,-,-,
N=c1n(Cc2ccccc2)c2ccccc2n1CC(O)COc1ccccc1 (stereo not given),0,-9.9,0,56,0,-,-,-,-,63%,-,TRPC4 sel inh 2=-6.5%;TRPC4 spec=56%;HEK293 MPD ctr 2-1=0;HEK293 MPD ctr-1=14%
Cc1cc(OCC(=O)Nc2ccc(N3CCN(C)CC3)cc2)ccc1Cl,0,-5.1,0,0,-6,0,0,30%,52%,0,0,
Cc1nc2cc(NCc3ccc(Cl)cc3)ccc2n1C,0,-7.1,0,0,0,-,-,-,-,60%,0,TRPC4 sel inh 2=51%;TRPC4 spec=-15%;HEK293 MPD ctr 2-1=0;HEK293 MPD ctr-1=-300%
Cc1ccc2nc(-c3cccc(N)c3)oc2c1,0,-5.5,0,0,0,0,0,0,0,0,0,
Cc1c(C)n(C)c2ccc(C(=O)NCCCN3CCN(c4ccc(F)cc4)CC3)cc12,0,0,0,0,0,-,-,-,-,-,-,
O=C(CN1CCCC1)N1c2ccccc2Sc2ccc(C(F)(F)F)cc21,0,-5.6,0,0,0,0,0,12%,0,53%,-,
Cc1ccsc1/C=N\NC(=O)c1cc(C(C)(C)C)[nH]n1,0,0,0,0,0,-,-,-,-,-,-,
COc1ccccc1N1CCN(C(=O)CSc2nc(C)cc(=O)[nH]2)CC1,0,-6.9,0,0,0,-,-,-,-,0,0,TRPC4 sel inh 2=0;TRPC4 spec=0;HEK293 MPD ctr 2-1=0;HEK293 MPD ctr-1=0
COc1cc2c(cc1OC)CN(S(=O)(=O)c1cccs1)CC2,0,0,0,0,0,-,-,-,-,-,-,
COc1ccccc1N1CCN(C(=O)CSc2nc(C)c(C)c(=O)[nH]2)CC1,0,0,0,0,0,-,-,-,-,-,-,
CCN(CC)CCOC(=O)C1(c2ccc(OC)c(OC)c2)CCCC1,0,0,0,0,0,-,-,-,-,-,-,
